Results collected from several papers.
rep methyltransferase: Replicase polyprotein 1ab, methyltransferase (rep, Severe acute respiratory syndrome coronavirus 2, UniProt P0DTD1)
rep main protease: Replicase polyprotein 1ab, main protease (rep, Severe acute respiratory syndrome coronavirus 2, UniProt P0DTD1)
FABP1: Fatty acid-binding protein, liver (FABP1, Homo sapiens, UniProt P07148)

| SMILES | target | test | conditions | measurement | result |
| --- | --- | --- | --- | --- | --- |
| CC1CC(c2ccc(S(N)(=O)=O)cc2)=NN1c1ccc(C#N)c(Cl)c1 (centres unmarked) | rep methyltransferase | enzyme activity, inhibitor |  | IC50 | > 100 µM |
| CC(=O)[C@@]1(O)CC[C@H]2[C@@H]3C[C@H](C)C4=CC(=O)C=C[C@]4(C)[C@@]3(F)[C@@H](O)C[C@@]21C | rep main protease | enzyme activity, inhibitor |  | IC50 | 60.6 µM |
| O=c1c(O)c(-c2ccc(O)cc2)oc2c(O)c(O)cc(O)c12 | rep main protease | enzyme activity, inhibitor | with preincubation | IC50 | < 10 µM |
| CC1(C)O[C@@H]2C[C@H]3[C@@H]4CCC5=CC(=O)C=C[C@]5(C)[C@H]4[C@@H](O)C[C@]3(C)[C@]2(C(=O)CO)O1 | rep main protease | enzyme activity, inhibitor |  | IC50 | 71.4 µM |
| CN1C(=O)/C(=N\Nc2ncc(-c3cc4ccccc4oc3=O)s2)c2cc(Cl)ccc21 | Alpha-glucosidase MAL12 (MAL12, Saccharomyces cerevisiae S288c, UniProt P53341) | enzyme activity, inhibitor, absorbance |  | IC50 | 112 µM |
| CCNS(=O)(=O)C(F)(F)C(F)(F)C(F)(F)C(F)(F)C(F)(F)C(F)(F)C(F)(F)C(F)(F)F | FABP1 | ligand displacement, fluorescence |  | Kd | 16.6 µM |
| O=C(O)c1cc(O)c(O)c(O)c1 | rep main protease | binding, MST |  | Kd | 3.95 µM |
| COc1cc2c(cc1OC)CN(CCc1ccc(NC(=O)c3cccc4c(=O)c5cccc(OC)c5[nH]c34)cc1)CC2 | Histamine H2 receptor (HRH2, Homo sapiens, UniProt P25021) | cell-free assay |  | Ki | 1.1 µM |
| COc1ncc(-c2ccc3nccc(-c4ccnnc4)c3c2)cc1NS(=O)(=O)c1ccc(F)cc1F | rep methyltransferase | enzyme activity, inhibitor |  | IC50 | ~100 µM |
| NS(=O)(=O)C(F)(F)C(F)(F)C(F)(F)C(F)(F)C(F)(F)C(F)(F)C(F)(F)C(F)(F)F | FABP1 | ligand displacement, fluorescence |  | Kd | 5.87 µM |
| CCOC(=O)c1ccc(OC(=O)CCCCCN=C(N)N)cc1 | Kallikrein-12 (Homo sapiens, UniProt Q9UKR0) | enzyme activity, inhibitor |  | IC50 | 0.0357 µM |
